According to ChEMBL document CHEMBL4190230, “Structurally Diverse Diterpenoids from Isodon scoparius and Their Bioactivity” (J Nat Prod, 2017):

Legend:
Type in all cases: functional, cell-based
[1] = system: HL-60; test: Antiproliferative activity against human HL60 cells after 48 hrs by MTS assay; settings: HL-60, 48 h
Procedure, shortened: (§1)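 Cells grown in RPMI-1640 or DMEM with 10% FBS at 37 °C, 5% CO2. Seeded, 12 h at 37 °C, then 40 μM single-concentration screen, 48 h exposure, MTS read-out. Compounds reaching 50% growth inhibition retested at 0.064, 0.32, 1.6, 8 and 40 μM in triplicate; cisplatin and paclitaxel positive controls; IC50 by Reed and Muench method.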

[2] = system: SMMC-7721; test: Antiproliferative activity against human SMMC7721 cells after 48 hrs by MTS assay; settings: SMMC-7721, 48 h; procedure, shortened: as §1
[3] = system: A549; test: Antiproliferative activity against human A549 cells after 48 hrs by MTS assay; settings: A549, 48 h; procedure, shortened: as §1
[4] = system: MCF7; test: Antiproliferative activity against human MCF7 cells after 48 hrs by MTS assay; settings: MCF7, 48 h; procedure, shortened: as §1
[5] = system: SW480; test: Antiproliferative activity against human SW480 cells after 48 hrs by MTS assay; settings: SW480, 48 h; procedure, shortened: as §1
[6] = system: RAW264.7; test: Inhibition of LPS-induced NO production in mouse RAW264.7 cells after 18 hrs by Griess assay; settings: RAW264.7, 18 h
Procedure, shortened: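 RAW264.7 macrophages seeded at 1.5 × 10^5 cells/well, given serial dilutions (top 20 μM) in triplicate, then stimulated with 1 μg/mL LPS for 18 h. Supernatant nitrite measured with Griess reagent, 5 min, absorbance 570 nm. L-NMMA positive control; parallel MTS viability check to exclude cytotoxic interference.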

Row | SMILES | IC50 [1] | IC50 [2] | IC50 [3] | IC50 [4] | IC50 [5] | IC50 [6]
1 | C=C1C(=O)[C@]23C[C@@]1(O)C[C@H](OC(C)=O)[C@H]2[C@@]1(C)[C@H](C[C@H]3O)[C@](C)(COC(C)=O)CC[C@@H]1O | 3.2 µM | 3.9 µM | 13.4 µM | 4.8 µM | 1.3 µM | 1.8 µM
2 | C=C1[C@@H](O)[C@@]23CC[C@@H]4C(C)(C)[C@@H](O)CC[C@@]4(C)[C@@H]2[C@@H](OC(C)=O)C[C@]1(O)C3 | > 40 µM | > 40 µM | > 40 µM | > 40 µM | > 40 µM | 
3 | CNC(=N)NCCC[C@H](N)C(=O)O [TILARGININE ACETATE] |  |  |  |  |  | 39.9 µM
4 | C=C1C(=O)[C@]23C[C@@]1(O)C[C@H](OC(C)=O)[C@H]2[C@@]1(C)[C@H](C[C@H]3O)C(C)(C)CC[C@@H]1O | 7 µM | 4.7 µM | 19.6 µM | 11 µM | 2.5 µM | 3.1 µM
5 | C=C1[C@@H](O)[C@@]23CC[C@@H]4C(C)(C)[C@H](O)CC[C@@]4(C)[C@@H]2[C@@H](O)C[C@]1(O)C3 | > 40 µM | > 40 µM | > 40 µM | > 40 µM | > 40 µM | 
6 | C=C1C(=O)[C@@]23CC[C@@H]4C(C)(C)[C@@H](O)CC[C@@]4(C)[C@@H]2[C@@H](OC(C)=O)C[C@]1(O)C3 | 1 µM | 1.5 µM | 4.4 µM | 2.9 µM | 0.9 µM | 1 µM
7 | C=C1C(=O)[C@]23C[C@@]1(O)C[C@H](OC(C)=O)[C@H]2[C@@]1(C)[C@H](C[C@H]3O)[C@](C)(CO)CC[C@@H]1O | > 40 µM | > 40 µM | > 40 µM | > 40 µM | > 40 µM | 
8 | C=C1[C@@H](O)[C@@]23CC[C@@H]4[C@@](C)(CO)CCC[C@@]4(C)[C@@H]2[C@@H](O)C[C@]1(O)C3 | > 40 µM | > 40 µM | > 40 µM | > 40 µM | > 40 µM | 
9 | C=C1[C@@H](O)[C@@]23CC[C@@H]4C(C)(C)[C@H](O)CC[C@@]4(C)[C@@H]2[C@@H](OC(C)=O)C[C@]1(O)C3 | > 40 µM | > 40 µM | > 40 µM | > 40 µM | > 40 µM | 
10 | C=C1[C@@H](O)[C@@]23CC[C@H]4[C@@](C)(CCC[C@@]4(C)C=O)[C@@H]2[C@@H](OC(C)=O)C[C@]1(O)C3 | > 40 µM | > 40 µM | > 40 µM | > 40 µM | > 40 µM | 
11 | C=C1[C@@H](O)[C@@]23CC[C@@H]4[C@@](C)(CO)CCC[C@@]4(C)[C@@H]2[C@@H](OC(C)=O)C[C@]1(O)C3 | > 40 µM | > 40 µM | > 40 µM | > 40 µM | > 40 µM | 
12 | C[C@@]1(CO)CCC[C@@]2(C)[C@H]1C[C@@H](O)C1=CC(=O)CC[C@@]12O | > 40 µM | > 40 µM | > 40 µM | > 40 µM | > 40 µM | 
13 | CC(=O)O[C@H]1C(=O)[C@@]2(C)[C@H]([C@H](OC(=O)c3ccccc3)[C@]3(O)C[C@H](OC(=O)[C@H](O)[C@@H](NC(=O)c4ccccc4)c4ccccc4)C(C)=C1C3(C)C)[C@]1(OC(C)=O)CO[C@@H]1C[C@@H]2O [PACLITAXEL] | < 0.008 µM | < 0.008 µM | < 0.008 µM | < 0.008 µM | < 0.008 µM | 
